By Ki is commonly meant a dissociation constant, usually derived from enzyme kinetics or from competition with a known ligand. The low end stands for a stronger hold on the target, the high end for a looser hold on the target. What is called inhibition in vivo is the change of the read-out against control, counted positive when it falls. As a reminder, the inhibition is how much of the control response was suppressed. A lower inhibition goes with little suppression.

The values below come from ChEMBL document CHEMBL1122240, “Inhibition by carboxamides and sulfoxides of liver alcohol dehydrogenase and ethanol metabolism” (J Med Chem, 1983).

One data set deals with Alcohol dehydrogenase (Equus caballus, UniProt P00327+P00328). Put plainly: In vitro inhibition against horse liver alcohol dehydrogenase.
Data set [1] in a line: In vivo inhibition of ethanol metabolism following 1 mMol/Kg i.p. To be noted: ip.
The test system of data set [2] is [O-][S+]1CCCC1. Briefly: (§1) Michaelis-Menten's constant was determined against horse liver alcohol dehydrogenase in presence of acetaldehyde. To be noted: Equus caballus. Put shortly:
(§2)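 Purified horse liver enzyme, reverse reaction. Freshly distilled acetaldehyde was varied (1–5 mM; 0.4–2.0 mM in some runs) with 0.1 mM NADH and at least three inhibitor levels. Initial velocities were read as A340 change, 32 points per experiment, and inhibition constants were obtained from double-reciprocal fits.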

The test system of data set [3] is CC(C)CC(N)=O. The description is as §1. Particulars: Equus caballus. In a few lines: as §2
Data set [4] deals with [O-][S+]1CCCC1. Put plainly: (§3) Michaelis-Menten's constant was determined against horse liver alcohol dehydrogenase in presence of ethanol. To be noted: Equus caballus. In a few lines:
(§4)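 Purified horse liver enzyme with ethanol varied as substrate and NAD+ as coenzyme. At least three inhibitor concentrations were tested (e.g. 0–0.2 mM). Initial velocities were followed at 340 nm, 32 points in one experiment. Intercept and slope constants were derived from double-reciprocal plots fitted to uncompetitive or noncompetitive equations.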

The test system of data set [5] is CC(C)CC(N)=O. The description is as §3. Particulars: Equus caballus. Put shortly:
as §4

The nature of data set [6]: Michaelis-Menten's constant was determined in vivo against rat liver alcohol dehydrogenase in presence of ethanol. The data set is classed as organism-based. Put shortly: (§5)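 Fed male Sprague-Dawley rats (175–280 g) received inhibitor ip (0.1 M sulfoxide or ≤0.46 M amide in saline) at 0–1.0 mmol/kg. Ten minutes later ethanol (3.26 M) was given ip at 7.69, 10.9 or 19.6 mmol/kg. Tail blood was sampled over time and ethanol measured by GC against a tert-butyl alcohol internal standard. Rate was derived by Widmark's method.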

Data set [7] in a line: Intercept inhibition constant was determined in vitro against purified rat liver alcohol dehydrogenase in presence of ethanol. In a few lines: (§6)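 Rat liver enzyme partially purified by (NH4)2SO4 fractionation, DEAE-cellulose and Sephadex G-100. Assays ran in 83 mM potassium phosphate pH 7.3 with 40 mM KCl (μ 0.25) at 37.8 °C, with 0.5 mM NAD+, ethanol at 0.4–2 mM and inhibitor at 0–0.6 mM. Initial rates were read at 340 nm, 32 points per experiment.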

Data set [8] has as its target T1, Alcohol dehydrogenase (Equus caballus) (UniProt P00327+P00328). Put plainly: Slope inhibition constant was determined against horse liver alcohol dehydrogenase in presence of acetaldehyde. In a few lines:
as §2

Data set [9] deals with T1, Alcohol dehydrogenase (Equus caballus). Briefly: Intercept inhibition constant was determined against horse liver alcohol dehydrogenase in presence of ethanol. Put shortly: as §4
For data set [10] the target is unchanged. Put plainly: Intercept inhibition constant was determined against horse liver alcohol dehydrogenase in presence of acetaldehyde. Put shortly: as §2
Data set [11] shares this target. Briefly: Slope inhibition constant was determined against horse liver alcohol dehydrogenase in presence of ethanol. Put shortly:
as §4

Data set [12] is described as follows: Intercept inhibition constant was determined in vivo against rat liver alcohol dehydrogenase in presence of ethanol. It counts as organism-based. In a few lines: as §5
Data set [13] in a line: Michaelis-Menten's constant was determined in vitro against purified rat liver alcohol dehydrogenase in presence of ethanol. In a few lines: as §6
Data set [14] can be described thus: Slope inhibition constant was determined against purified rat liver alcohol dehydrogenase in presence of ethanol. Put shortly: as §6
A short description of data set [15]: In vivo inhibition of ethanol metabolism following 1 mMol/Kg i.p.

Sequence of Alcohol dehydrogenase (Equus caballus) (from UniProt P00327+P00328) (P00328 whole entry, looked up): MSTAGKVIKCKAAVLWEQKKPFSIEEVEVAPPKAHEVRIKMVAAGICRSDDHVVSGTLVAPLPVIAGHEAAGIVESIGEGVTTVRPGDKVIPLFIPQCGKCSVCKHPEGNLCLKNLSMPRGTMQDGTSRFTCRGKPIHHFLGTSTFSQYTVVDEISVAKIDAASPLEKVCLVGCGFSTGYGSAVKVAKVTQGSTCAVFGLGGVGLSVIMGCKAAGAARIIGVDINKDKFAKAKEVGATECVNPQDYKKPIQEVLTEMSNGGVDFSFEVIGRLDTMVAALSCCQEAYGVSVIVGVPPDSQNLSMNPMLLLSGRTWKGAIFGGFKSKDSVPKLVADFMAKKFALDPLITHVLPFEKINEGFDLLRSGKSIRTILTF
Sequence of Alcohol dehydrogenase (Equus caballus) (from UniProt P00327+P00328) (P00327 whole entry, looked up): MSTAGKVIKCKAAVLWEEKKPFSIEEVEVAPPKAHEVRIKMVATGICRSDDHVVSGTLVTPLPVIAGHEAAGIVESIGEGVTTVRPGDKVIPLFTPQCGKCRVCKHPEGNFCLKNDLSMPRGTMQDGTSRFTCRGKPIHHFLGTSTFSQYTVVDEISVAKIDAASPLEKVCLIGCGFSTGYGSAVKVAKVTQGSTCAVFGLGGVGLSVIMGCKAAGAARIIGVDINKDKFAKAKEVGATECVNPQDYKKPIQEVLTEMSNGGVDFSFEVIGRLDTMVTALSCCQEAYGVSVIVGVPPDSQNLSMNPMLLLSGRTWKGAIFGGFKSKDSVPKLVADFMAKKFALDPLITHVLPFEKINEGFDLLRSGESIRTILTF

On Alcohol dehydrogenase, `NNC(N)=S` [THIOSEMICARBAZIDE] showed an inhibition constant (Ki) of 1900 µM.
Same read-out and setting: in the case of `CC[S+]([O-])c1ccccc1` (stereo unspecified) it was 12500 µM.
For `NC(=O)CCO`, the inhibition constant (Ki) on Alcohol dehydrogenase was determined as 8500 µM. In data set [1], the inhibition in vivo at 1000 µmol/kg is 15%.
For `NC(=O)CCCO`, in that order: 6800 µM and 5%.
Consider “Alcohol dehydrogenase (Equus caballus) (from UniProt P00327+P00328)”, for which the Km in data set [O-][S+]1CCCC1 [2] was 230 µM; in the data set with CC(C)CC(N)=O [3], 150 µM; in data set [O-][S+]1CCCC1 [4], 620 µM; in the data set on CC(C)CC(N)=O [5] it was 900 µM.
Consider `NC(=O)C(O)CCO` (stereo unspecified), for which the Ki at Alcohol dehydrogenase is 5800 µM.
`NC(=O)CCCl`: at Alcohol dehydrogenase, the Ki turned out to be 5300 µM. The inhibition in vivo at 1000 µmol/kg in data set [1] is 15%.
The corresponding values for `CCCCCC[S+](C)[O-]` (stereo unspecified) are 47 µM and 67%.
At Alcohol dehydrogenase, `CC(C)C(=O)NN` showed a Ki of 2900 µM.
`NC(=O)C(F)(F)C(F)(F)C(F)(F)F` [HEPTAFLUOROBUTYRAMIDE] gave a Ki at Alcohol dehydrogenase of 2000 µM.
Turning to `NC(=O)CSCC(N)=O`, at Alcohol dehydrogenase, the inhibition constant Ki worked out at 36000 µM. The compound further returned an inhibition in vivo at 1000 µmol/kg in data set [1] of 7%.
`CC(C)CC(N)=O` [ISOVALERAMIDE]: the Km in data set [6] turned out to be 1500 µM/kg. In addition, the Kii in data set [7] turned out to be 20 µM; in data set [9] it was 20 µM; in data set [10], 460 µM; in data set [12] it was 180 µM/kg. For the same compound, the Ki on Alcohol dehydrogenase was found to be 20 µM. This compound displayed an inhibition in vivo at 1000 µmol/kg in data set [1] of 78%. Further, the Kis in data set [8] is 11 µM; in data set [11] it was 160 µM.
At Alcohol dehydrogenase, `[O-][S+]1CCCCC1` returned a Ki of 480 µM. This compound returned an inhibition in vivo at 1000 µmol/kg in data set [1] of 21%.
The corresponding values for `C[S+]([O-])Cc1ccccc1` (stereo unspecified) are 5000 µM and 13%.
The corresponding values for `NC(=O)CCCCO` are 4400 µM and 9%.
Take `O=C1CCCCN1`: at Alcohol dehydrogenase, the inhibitory constant (Ki) worked out at 13000 µM.
Compound `C=C[S+]([O-])c1ccccc1` (stereo unspecified) came in with a Ki at Alcohol dehydrogenase of 500 µM.
For `NC(=O)CCCCCO`, the inhibitory constant (Ki) on Alcohol dehydrogenase came to 1500 µM. Besides, the inhibition in vivo at 1000 µmol/kg in data set [1] amounted to 24%.
The corresponding values for `[O-][S+]1CCC1` are 150 µM and 25%.
`NC(=O)C1CC1` [CYCLOPROPANECARBOXYLIC ACID AMIDE] yielded a Ki on Alcohol dehydrogenase of 790 µM. Besides, the inhibition in vivo at 1000 µmol/kg in [1] came to 29%.
For `CC(C)(C)CC(N)=O`, in that order: 150 µM and 71%.
For `[O-][S+]1CCCC1`, the Km in data set [6] stood at 2000 µM/kg; in data set [13] it was 350 µM. The Kii in data set [7] is 200 µM; in [9], 19 µM; in data set [10], 71 µM; in data set [12], 340 µM/kg. The compound also showed an inhibitory constant (Ki) at Alcohol dehydrogenase of 19 µM. The Kis in [8] amounted to 11 µM; in data set [14] it was 230 µM; in [11] it was 130 µM. In data set [15], the inhibition was 63%.
`CC(C)(Br)C(N)=O` displayed an inhibition in vivo at 1000 µmol/kg in [1] of 5%.
With `CC(C)C[S+](C)[O-]` (stereo unspecified), on Alcohol dehydrogenase, the inhibitory constant (Ki) stood at 340 µM. The same compound yielded an inhibition in vivo at 1000 µmol/kg in data set [1] of 14%.
The corresponding values for `CCCCCCCCCCCCCC[S+](C)[O-]` (stereo unspecified) are 10 µM and 15%.
For `CC(C)C(N)=O` [ISOBUTYRAMIDE], in that order: 220 µM and 36%.
In turn, `O=C1CC[S+]([O-])CC1` displayed an inhibition constant (Ki) at Alcohol dehydrogenase of 9700 µM.
Same read-out and setting: for `NC(N)=S` [THIOUREA] the value was 42000 µM; for `CC[S+]([O-])CC`, 1100 µM; for `[O-][S+]1CCOCC1`, 10600 µM.
Compound `CCCCCCCCC(N)=O` [NONANOAMIDE] displayed an inhibition in vivo at 1000 µmol/kg in [1] of 15%.
In turn, `[O-][S+]1CCNCC1` returned an inhibition constant Ki at Alcohol dehydrogenase of 120000 µM.
With `C[S+]([O-])c1ccccc1` (stereo unspecified) [METHYLPHENYLSULFOXIDE], the Ki on Alcohol dehydrogenase was 200 µM. This compound had an inhibition in vivo at 1000 µmol/kg in data set [1] of 19%.
Compound `COCC(N)=O` [METHOXYACETAMIDE] gave a Ki on Alcohol dehydrogenase of 600 µM. Besides, the inhibition in vivo at 1000 µmol/kg in [1] was found to be 18%.
The corresponding values for `CC[S+](C)[O-]` (stereo unspecified) are 500 µM and 16%.
For `CC(C)CC[S+](C)[O-]` (stereo unspecified), in that order: 430 µM and 19%.
